Measurements reported in ChEMBL document CHEMBL2412983, “Synthesis and evaluation of N⁸-acetylspermidine analogues as inhibitors of bacterial acetylpolyamine amidohydrolase” (Bioorg Med Chem, 2013).

Target: T1, Acetylpolyamine amidohydrolase (Mycoplana ramosa, UniProt Q48935)
T1 sequence (Q48935 whole entry): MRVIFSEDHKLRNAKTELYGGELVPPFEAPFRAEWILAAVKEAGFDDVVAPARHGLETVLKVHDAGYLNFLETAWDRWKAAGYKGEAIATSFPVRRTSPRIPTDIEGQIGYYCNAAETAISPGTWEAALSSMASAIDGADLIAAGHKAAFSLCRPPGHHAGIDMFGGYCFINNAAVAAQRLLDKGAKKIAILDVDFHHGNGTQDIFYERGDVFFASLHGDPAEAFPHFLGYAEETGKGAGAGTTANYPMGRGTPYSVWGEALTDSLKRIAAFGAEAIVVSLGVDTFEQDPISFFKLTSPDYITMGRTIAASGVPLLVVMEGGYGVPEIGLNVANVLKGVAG
Assay: Inhibition of Mycoplana ramosa APAH expressed in Escherichia coli BL21 (DE3) using BML-KI104 as substrate after 30 mins by fluorimetric assay
Details: not given
In short: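 Recombinant enzyme purified from E. coli, 250 nM, at 25 °C with 150 μM Fluor-de-Lys acetyl substrate and 0–100 mM inhibitor. Buffer was 25 mM Tris pH 8.2, 137 mM NaCl, 2.7 mM KCl, 1 mM MgCl2, with 100 μM TCEP only for the thiol compound. Stopped at 30 min with 100 μM M344 plus developer. Fluorescence (ex 355/em 460 nm) was read after 45 min. Each concentration was run in triplicate in separate experiments.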
Molecule `CC(=O)CCCCCNCCCN` has an IC50 of 160 µM. `NCCCNCCCCCC(=O)NO` gave an IC50 of 0.39 µM. Molecule `NCCCNCCCCCS` has an IC50 of 26 µM. Work on `CS(=O)(=O)CCCCCNCCCN` yielded an IC50 of 10000 µM. Molecule `NCCCNCCCCCC(=O)O` has an IC50 of 1800 µM. In the case of `NCCCNCCCCCC(=O)C(F)(F)F`, the IC50 is reported as 0.27 µM. `CC(=O)SCCCCCNCCCN` showed an IC50 of 1900 µM. With `NCCCNCCCCCB(O)O` the IC50 was 230 µM. `COCC(=O)CCCCCNCCCN` gave an IC50 of 380 µM. `CC(=O)SCC(=O)CCCCCNCCCN` showed an IC50 of 39 µM.

Target: not listed separately
Assay: Inhibition of N8-acetylspermidine deacetylase in rat liver subcellular extract
Details: read-out: Ki(app)
Molecule `NCCCNCCCCCC(=O)NO` has a Ki of 0.001 µM.
